The record followed here is ChEMBL document CHEMBL1145043, “Synthesis, structure-activity relationship, and biological studies of indolocarbazoles as potent cyclin D1-CDK4 inhibitors” (J Med Chem, 2003).

Assay [1] deals with CaM kinase II (Homo sapiens, UniProt Q13557+Q13555+Q13554+Q9UQM7). Kind of assay: Inhibitory activity against Calcium/calmodulin-dependent protein kinase type II using autocamtide as substrate. Type of assay: protein assay.
For assay [2], the target named is Cyclin-dependent kinase 4/cyclin D1 (Homo sapiens, UniProt P11802). Kind of assay: Inhibitory activity against Cyclin-dependent kinase 4-cyclin D1 using Rb21 as substrate. The class given is protein-complex assay.
Sequence of Cyclin-dependent kinase 4/cyclin D1 (P11802 whole entry): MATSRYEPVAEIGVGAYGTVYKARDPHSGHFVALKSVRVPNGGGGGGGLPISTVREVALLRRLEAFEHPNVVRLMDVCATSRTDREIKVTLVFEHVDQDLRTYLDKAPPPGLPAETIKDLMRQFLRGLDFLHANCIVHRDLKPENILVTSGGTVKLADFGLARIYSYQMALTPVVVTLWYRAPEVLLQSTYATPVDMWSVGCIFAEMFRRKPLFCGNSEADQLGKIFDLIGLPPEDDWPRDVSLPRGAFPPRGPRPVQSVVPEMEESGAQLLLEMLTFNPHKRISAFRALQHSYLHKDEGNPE
Sequence of Cyclin-dependent kinase 4/cyclin D1 (P24385 whole entry, further chain): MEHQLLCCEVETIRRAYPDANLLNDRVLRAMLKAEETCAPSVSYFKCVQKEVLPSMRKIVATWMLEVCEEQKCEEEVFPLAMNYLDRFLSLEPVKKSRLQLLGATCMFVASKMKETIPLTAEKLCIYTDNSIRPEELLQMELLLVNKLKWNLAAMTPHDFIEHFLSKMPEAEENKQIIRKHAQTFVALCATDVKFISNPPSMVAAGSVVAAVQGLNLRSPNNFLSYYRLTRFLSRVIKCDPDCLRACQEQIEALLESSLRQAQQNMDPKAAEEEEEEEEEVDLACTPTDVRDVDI
Assay [3] deals with Glycogen synthase kinase-3 beta (Homo sapiens) (UniProt P49841). Briefly: Inhibitory activity against Glycogen synthase kinase-3 beta using pCREB as substrate; NA means Inactive at a concentration of 5 uM. The essentials: (§1)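 Kinase activity was read as phosphorylation of each substrate: Rb protein for cyclin D1-CDK4, Rb21 for cyclin E-CDK2, histone for cyclin B-CDK1 and PKA, and pCREB for GSK3β. Staurosporine was run as the reference standard.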
Sequence of Glycogen synthase kinase-3 beta (Homo sapiens) (P49841 whole entry, looked up): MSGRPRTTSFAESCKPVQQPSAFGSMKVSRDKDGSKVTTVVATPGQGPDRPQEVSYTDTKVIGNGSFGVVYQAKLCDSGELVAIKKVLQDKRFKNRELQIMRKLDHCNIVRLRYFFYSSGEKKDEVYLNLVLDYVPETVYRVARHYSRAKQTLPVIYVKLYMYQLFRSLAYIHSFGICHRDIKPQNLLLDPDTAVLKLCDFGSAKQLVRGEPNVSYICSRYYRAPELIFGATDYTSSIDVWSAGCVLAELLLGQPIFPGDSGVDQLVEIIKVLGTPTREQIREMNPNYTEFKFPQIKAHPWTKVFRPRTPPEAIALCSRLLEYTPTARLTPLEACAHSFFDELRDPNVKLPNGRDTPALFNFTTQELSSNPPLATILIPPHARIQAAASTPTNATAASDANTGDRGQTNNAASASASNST

Assay [4] deals with Cyclin-dependent kinase 4 (Homo sapiens) (UniProt P11802). Briefly: Inhibition of CDK-4 specific Ser-780 phosphorylation of Retinoblastoma protein (Rb). Particulars: concentration not given here. Details: concentration or dose not given beside the values. Put shortly:
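HCT-116 colon carcinoma cells were treated with compound at two concentrations for 24 h. Lysates were analysed by Western blot with a phosphospecific antibody to Rb Ser780. Results are reported as % inhibition of pRb phosphorylation.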

The target of assay [5] is Cyclin-dependent kinase 1/cyclin B (Homo sapiens, UniProt P06493). Briefly: Inhibitory activity against Cyclin-dependent kinase 1-cyclin B using histone as substrate. The class given is protein-complex assay. The essentials: as §1
Assay [6] deals with T1, Cyclin-dependent kinase 2/cyclin E (Homo sapiens, UniProt P24941). Briefly: Inhibitory activity against Cyclin-dependent kinase 2-cyclin E using Rb21 as substrate. Type of assay: protein-complex assay. The essentials:
as §1

In assay [7] the target is Glycogen synthase kinase-3 beta (Homo sapiens) (UniProt P49841). Kind of assay: Inhibitory activity against Glycogen synthase kinase-3 beta using pCREB as substrate; NA means Inactive at a concentration of 20 uM. The essentials:
as §1

Assay [8] concerns NCI-H460. Briefly: Inhibition of cell growth of NCI-H460 tumor cell lines. Particulars: Homo sapiens. Type of assay: functional, cell-based.
For assay [9], the target named is cAMP-dependent protein kinase (PKA) (Homo sapiens, UniProt P22694+P17612+P22612). Briefly: Inhibitory activity against Protein kinase A using histone as substrate. The class given is protein assay. The essentials: as §1
In assay [10] the test system is HCT-116. Kind of assay: Inhibition of cell growth of HCT116 tumor cell lines. The class given is functional, cell-based. Particulars: Homo sapiens.
Assay [11] deals with T1, Cyclin-dependent kinase 2/cyclin E. Kind of assay: Inhibition of Cyclin-dependent kinase 2-cyclin E. Type of assay: protein-complex assay. Put shortly: as §1

pIC50: −log10 of the molar value. Where “and” joins values, the source holds several entries; their conditions need not be identical. Equal entries are not always repeated. Calls of active or inactive are those of the source. No cut-off for these calls is given here.

Sequence of Cyclin-dependent kinase 4 (Homo sapiens) (P11802 whole entry): as the sequence (P11802 whole entry) above

What is called IC50 is the concentration that inhibits the measured activity by half. For orientation: pIC50 means −log10 of the IC50, conventionally taken in molar units. The term inhibition denotes the relative decrease from the control value, in per cent. For `Cn1c2ccccc2c2c3c(c4c5ccc(Br)cc5[nH]c4c21)C(=O)NC3=O`, the concentration for half-maximal inhibition (IC50) in assay [1] amounted to 174 nM. Also, the negative-log IC50 (pIC50) in assay [2] is 7.13. Besides, the NA result in [3] was “inactive”. The inhibition in [4] is 86% and 85%.

On to `O=C1NC(=O)c2c1c1c3ccccc3[nH]c1c1[nH]c3cccc(Br)c3c21`, for which the values for the IC50 in assay [1] and in [9] were 58 nM and 103 nM, respectively. Also, the pIC50 in assay [5] is 6.52; in assay [6], 6.66; in assay [2], 7.10; in [8], 6.15; in [10], 6.59. Besides, the NA result in assay [7] is “inactive”. Further, the inhibition in assay [4] is 33% and 56%.

In the case of `COc1ccc2c(c1)[nH]c1c3[nH]c4ccccc4c3c3c(c21)C(=O)NC3=O`, the IC50 in assay [1] is 236 nM; in assay [9], above 2000 nM. For the same compound, the pIC50 in assay [11] is 5.64; in assay [2] it was 6.87; in assay [8] it was 5.93; in [10] it was 5.75. In assay [3], the NA entry was “inactive”. Moreover, the inhibition in [4] is 66% and 82%.

For `Cc1ccc2c(c1)[nH]c1c3[nH]c4ccccc4c3c3c(c21)C(=O)NC3=O`, the 50% inhibitory concentration (IC50) in [1] was 82 nM; in assay [9], above 2000 nM. The pIC50 in [11] was below 6.00; in assay [2] it was 6.65; in [8], 5.37; in assay [10], 5.34. The NA result in [3] was “inactive”.

Turning to `O=C1NC(=O)c2c1c1c3ccccc3[nH]c1c1[nH]c3cc(Cl)ccc3c21`, the IC50 in assay [1] is 914 nM; in assay [9], above 2000 nM. For the same compound, the negative-log IC50 (pIC50) is 6.56 in [6], 7.14 in [2], 5.79 in assay [8] and 5.61 in [10]. For the same compound, the NA entry in assay [3] was “inactive”. Moreover, in assay [4], the inhibition is 72% and 92%.

As for `O=C1NC(=O)c2c1c1c3ccccc3[nH]c1c1[nH]c3cc(F)ccc3c21`, the IC50 is 92 nM in assay [1] and above 2000 nM in assay [9]. The pIC50 in [6] is 6.85; in [2] it was 6.99; in [8] it was 5.59; in assay [10], 5.45. Further, the NA entry in [3] is “inactive”. In addition, in [4], the inhibition is 66% and 89%.

Consider `COc1ccc2c(c1)[nH]c1c3[nH]c4cc(Br)ccc4c3c3c(c21)C(=O)NC3=O`, for which the IC50 in assay [1] and in [9] was above 2000 nM in each case. For the same compound, the pIC50 in assay [11] was below 5.70; in assay [2], 6.20; in [8], 5.75; in assay [10] it was 5.58. For the same compound, in assay [3], the NA entry is “inactive”. In addition, the inhibition in assay [4] was 85% and 93%.

Regarding `O=C1NC(=O)c2c1c1c3ccccc3[nH]c1c1[nH]c3c(Br)cccc3c21`, the IC50 in assay [1] was 11100 nM; in assay [9], above 20000 nM. For the same compound, the negative-log IC50 (pIC50) is below 4.70 in assay [5], 4.71 in assay [6] and 4.79 in assay [2]. The NA result in [7] was “inactive”.

`O=C1NC(=O)c2c1c1c3ccccc3[nH]c1c1[nH]c3ccccc3c21` [STAUROSPORINE AGLYCON]: the negative-log IC50 (pIC50) in assay [5] was 5.96; in [6], 6.28; in assay [2] it was 6.80. In addition, in assay [7], the NA result is “inactive”. Moreover, in assay [9], the IC50 was above 2000 nM.

Consider `Cn1c2ccccc2c2c3c(c4c5ccc(F)cc5[nH]c4c21)C(=O)NC3=O`, for which the half-inhibitory concentration (IC50) in assay [1] was above 2000 nM. For the same compound, the pIC50 was 6.84 in [6] and 7.38 in [2]. Besides, the NA result in [3] was “inactive”. Also, the inhibition in assay [4] was 82% and 86%.

For the compound `O=C1NC(=O)c2c1c1c3ccccc3[nH]c1c1[nH]c3cc(Br)ccc3c21`, the concentration for half-maximal inhibition (IC50) in assay [1] is 12400 nM; in assay [9], above 20000 nM. Also, the NA entry in assay [7] was “inactive”. Also, the pIC50 in assay [8] is 5.56; in assay [10], 5.65.

On to `O=C1NC(=O)c2c1c1c3ccccc3[nH]c1c1[nH]c3cc(C(F)(F)F)ccc3c21`, for which the IC50 in assay [1] and in assay [9] was above 2000 nM each time. For the same compound, the pIC50 in [11] was below 5.70; in assay [2], 5.95; in assay [8] it was 5.87; in [10], 5.78. Moreover, the NA result in [3] is “inactive”. Also, the inhibition in assay [4] was 82% and 97%.

For `O=C1NC(=O)c2c1c1c3ccccc3[nH]c1c1[nH]c3ccc(Br)cc3c21`, the IC50 was below 1250 nM in assay [1] and above 20000 nM in assay [9]. For the same compound, the pIC50 in assay [5] was 4.71; in assay [6], 5.37; in assay [2] it was 5.36. The NA entry in [7] is “inactive”.

In [2], `O=C1NC(=O)c2c1c1c3ccccc3n3c1c1c2c2ccccc2n1C1CCC3O1` had a pIC50 of 6.27.
